Data reported in ChEMBL document CHEMBL1137574, “Synthesis and structure-activity relationship for a novel class of potent and selective carbamate-based inhibitors of hormone selective lipase with acute in vivo antilipolytic effects” (J Med Chem, 2007).
Activity calls are given as the source filed them. The rule behind the calls is not given here.

Legend:
[1] = species: Homo sapiens; assay: Inhibition of acetylcholine lipase
[2] = biological target: Cytochrome P450 2C9 (Homo sapiens, UniProt P11712); assay: Inhibition of CYP2C9 in human liver microsome; assay type: ADME; conditions: microsomes
Cytochrome P450 2C9, sequence (P11712 whole entry): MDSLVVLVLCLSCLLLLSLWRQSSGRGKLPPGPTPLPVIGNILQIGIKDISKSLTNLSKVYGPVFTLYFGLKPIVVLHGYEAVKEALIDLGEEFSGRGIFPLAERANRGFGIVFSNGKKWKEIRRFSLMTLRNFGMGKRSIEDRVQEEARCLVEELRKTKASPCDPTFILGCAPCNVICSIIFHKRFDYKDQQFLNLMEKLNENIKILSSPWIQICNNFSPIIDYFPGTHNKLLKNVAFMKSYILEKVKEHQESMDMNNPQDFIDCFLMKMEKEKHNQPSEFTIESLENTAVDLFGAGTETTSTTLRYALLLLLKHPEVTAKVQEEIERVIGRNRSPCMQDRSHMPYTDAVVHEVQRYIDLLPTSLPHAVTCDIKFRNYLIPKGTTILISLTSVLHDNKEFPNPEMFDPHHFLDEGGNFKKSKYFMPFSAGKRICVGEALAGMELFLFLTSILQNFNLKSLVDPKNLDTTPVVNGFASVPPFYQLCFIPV

[3] = Clearance in Sprague-Dawley rat at 1.2 mg/kg, iv and […] mg/kg, po; assay type: ADME, organism-based; conditions: in vivo
[4] = Oral bioavailability in Sprague-Dawley rat at 2.4 mg/kg, po; assay type: ADME, organism-based; conditions: in vivo
Method in brief: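 Male Sprague-Dawley rats, 12 weeks old, dosed by oral gavage and i.v. in 10% hydroxypropyl cyclodextrin in phosphate buffer pH 7.0, with one rat per time point. Plasma was diluted 1:1 in 10% methanol, centrifuged and quantified by turbulent-flow chromatography–tandem MS against plasma calibration curves (10-3000 ng/mL).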

[5] = biological target: T1, Hepatic triacylglycerol lipase (Homo sapiens) (UniProt P11150); assay: Inhibition of hepatic lipase
T1 sequence (whole entry): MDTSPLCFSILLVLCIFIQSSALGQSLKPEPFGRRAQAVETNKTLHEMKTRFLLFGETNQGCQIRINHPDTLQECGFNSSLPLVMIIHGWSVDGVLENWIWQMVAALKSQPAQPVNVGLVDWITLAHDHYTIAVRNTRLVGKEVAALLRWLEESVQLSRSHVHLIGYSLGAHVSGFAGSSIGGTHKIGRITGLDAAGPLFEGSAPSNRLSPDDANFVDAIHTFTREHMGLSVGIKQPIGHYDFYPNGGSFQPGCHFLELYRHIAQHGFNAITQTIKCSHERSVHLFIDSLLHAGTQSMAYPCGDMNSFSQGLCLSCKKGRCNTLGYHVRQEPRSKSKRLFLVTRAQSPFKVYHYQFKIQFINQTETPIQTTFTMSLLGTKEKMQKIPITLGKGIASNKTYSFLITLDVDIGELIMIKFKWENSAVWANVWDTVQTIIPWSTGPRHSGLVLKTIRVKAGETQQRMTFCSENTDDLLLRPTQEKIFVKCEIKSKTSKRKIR
Method in brief: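 Lipase inhibition (pancreatic, bovine lipoprotein, human hepatic) used a fluorochrome (NBD)-labelled triacylglyceride substrate. Inhibitor at six concentrations, 5-fold dilutions from a maximum of 100 µM, each point the mean of two measurements. IC50 from sigmoidal variable-slope nonlinear regression.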

[6] = species: Homo sapiens; assay: Inhibition of butyrylcholine lipase
[7] = Cmax in Sprague-Dawley rat at 1.2 mg/kg, iv and […] mg/kg, po; assay type: ADME, organism-based; conditions: in vivo, 2.4 mg/kg
[8] = biological target: T2, Cytochrome P450 1A2 (Homo sapiens, UniProt P05177); assay: Inhibition of CYP1A2 in human liver microsome; assay type: ADME; conditions: microsomes
T2 sequence (P05177 whole entry): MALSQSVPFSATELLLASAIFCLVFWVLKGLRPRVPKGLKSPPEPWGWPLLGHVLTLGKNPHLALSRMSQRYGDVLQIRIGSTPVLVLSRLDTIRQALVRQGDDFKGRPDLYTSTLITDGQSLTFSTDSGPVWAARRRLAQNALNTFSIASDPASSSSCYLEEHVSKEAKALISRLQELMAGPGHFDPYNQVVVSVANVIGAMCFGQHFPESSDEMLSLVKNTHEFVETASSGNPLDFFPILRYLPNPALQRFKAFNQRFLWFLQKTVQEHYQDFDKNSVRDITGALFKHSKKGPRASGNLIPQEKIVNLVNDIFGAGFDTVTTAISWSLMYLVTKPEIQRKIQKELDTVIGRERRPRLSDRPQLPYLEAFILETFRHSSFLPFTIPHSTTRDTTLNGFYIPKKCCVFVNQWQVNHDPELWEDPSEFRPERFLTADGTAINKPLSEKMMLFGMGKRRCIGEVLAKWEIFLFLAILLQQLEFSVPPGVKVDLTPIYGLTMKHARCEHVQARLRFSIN
Method in brief: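 Pooled human liver microsomes (0.1 mg, ≥15 donors) incubated 10 min at 37 °C with 1 mM NADPH and test compound at 20 µM, in triplicate. Substrates at Km: CYP1A2, 14C-phenacetin 40 µM; CYP2D6, 14C-dextromethorphan 3 µM. Conversion read by charcoal extraction then scintillation counting of the supernatant.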

[9] = test system: Rattus norvegicus; assay: Reduction of glycerol in Sprague-Dawley rat at 10 mg/kg, po; assay type: ADME, organism-based; design: dose 10 mg/kg, route oral; scale not given: the % may be the effect or the level left; conditions: in vivo
Method in brief: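 Male Sprague-Dawley rats, 12 weeks old, fasted overnight; single 10 mg/kg p.o. dose (n = 4 per group; vehicle n = 8). Orbital plexus blood under isoflurane taken at baseline (0.5 h predose) and 1, 3 and 5 h postdose into EDTA tubes with 0.1% NaF. Plasma glycerol measured on an automated analyzer as the antilipolytic endpoint.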

[10] = biological target: Acetylcholinesterase (Homo sapiens, UniProt P22303); assay: Inhibition of acetylcholine esterase
Acetylcholinesterase, sequence (P22303 whole entry): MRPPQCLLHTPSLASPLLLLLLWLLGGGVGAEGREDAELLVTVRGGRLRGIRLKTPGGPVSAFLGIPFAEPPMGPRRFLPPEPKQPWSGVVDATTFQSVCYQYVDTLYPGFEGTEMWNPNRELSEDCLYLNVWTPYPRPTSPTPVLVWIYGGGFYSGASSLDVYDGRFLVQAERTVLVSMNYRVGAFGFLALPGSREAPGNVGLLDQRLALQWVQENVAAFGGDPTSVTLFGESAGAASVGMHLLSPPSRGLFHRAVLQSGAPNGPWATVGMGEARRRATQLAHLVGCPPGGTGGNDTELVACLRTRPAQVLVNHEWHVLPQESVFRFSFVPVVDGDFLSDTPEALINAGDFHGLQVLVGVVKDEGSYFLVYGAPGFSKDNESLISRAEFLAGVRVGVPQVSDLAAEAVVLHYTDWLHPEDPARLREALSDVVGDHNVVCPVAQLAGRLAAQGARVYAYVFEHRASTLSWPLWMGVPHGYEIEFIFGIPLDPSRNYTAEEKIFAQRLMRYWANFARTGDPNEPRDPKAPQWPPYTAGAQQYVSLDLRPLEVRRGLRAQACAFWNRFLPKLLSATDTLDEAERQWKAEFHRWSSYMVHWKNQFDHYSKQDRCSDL
Method in brief: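 Acetylcholinesterase activity measured with acetylthiocholine substrate. Inhibitor at six concentrations in 5-fold steps from a maximum of 100 µM, duplicate measurements averaged. IC50 from variable-slope sigmoidal dose-response fit.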

[11] = Cmax in Sprague-Dawley rat at 1.1 mg/kg, iv and 2 mg/kg, po; assay type: ADME, organism-based; conditions: in vivo
Method in brief: (§1)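 Rat PK study, one rat per time point. Dosed i.v. and p.o. by gavage in 10% hydroxypropyl cyclodextrin in phosphate buffer pH 7.0; one compound was given in 20% Tween 80 plus 5% glucose in phosphate buffer pH 7.0. Plasma was diluted 1:1 with 10% methanol and centrifuged, then quantified by turbulent-flow chromatography–MS/MS against plasma calibration curves spanning 10-3000 ng/mL.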

[12] = Oral bioavailability in Sprague-Dawley rat at 2.2 mg/kg, po; assay type: ADME, organism-based; conditions: in vivo; method in brief: as §1
[13] = Clearance in Sprague-Dawley rat at 1.1 mg/kg, iv and 2.2 mg/kg, po; assay type: ADME, organism-based; conditions: in vivo; method in brief: as §1

Row | SMILES | Activity [1] | Activity [2] | clearance [3] [L/h/kg] | bioavailability [4] [%] | Activity [5] | Activity [6] | Cmax [7] [µg/mL] | Activity [8] | Activity [9] [%] | IC50 [10] [µM] | Cmax [11] [µg/mL] | bioavailability [12] [%] | clearance [13] [L/h/kg]
1 | O=C(Oc1ccc(Oc2ccc(C(F)(F)F)cn2)cc1)N1CCC(O)CC1 | inactive | Not Active | 0.54 | 56 | inactive | inactive | 1.22 | Not Active | 42 | > 50 |  |  | 
2 | O=C(Oc1ccc(Oc2ccc(C(F)(F)F)cn2)cc1)N1CCC(CO)CC1 | inactive | Not Active |  |  | inactive | inactive |  | Not Active | 59 |  | 0.06 | 10 | 2.76
